In the library only some 4.4% were active in any assay of this set; here they are far more common.
NR3A LBD binder = modulators (binders) of human NR3A ligand-binding domain; 340,000 compounds, 2.5% hits; Tm shift relative to glycine control, % at 25 µM; NR3A LBD differential scanning fluorimetry, Tm shift; 0% = protein alone, 100% = glycine-bound protein;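 active = melting temperature shift of at least 10% of the positive control shift, at one fixed dose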
EBI2 antag = antagonists of human EBI2 receptor. inhibition, % at 5 µM. EBI2 beta-arrestin recruitment, luminescence, 7a,25-OHC stimulated. 360,000 compounds, 0.81% hits. P32249; in the data active = inhibition above about 38%;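 note: enzyme fragment complementation signal reports receptor beta-arrestin coupling in cells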
Target sequence (P32249 whole entry, looked up, the tested form may be a part): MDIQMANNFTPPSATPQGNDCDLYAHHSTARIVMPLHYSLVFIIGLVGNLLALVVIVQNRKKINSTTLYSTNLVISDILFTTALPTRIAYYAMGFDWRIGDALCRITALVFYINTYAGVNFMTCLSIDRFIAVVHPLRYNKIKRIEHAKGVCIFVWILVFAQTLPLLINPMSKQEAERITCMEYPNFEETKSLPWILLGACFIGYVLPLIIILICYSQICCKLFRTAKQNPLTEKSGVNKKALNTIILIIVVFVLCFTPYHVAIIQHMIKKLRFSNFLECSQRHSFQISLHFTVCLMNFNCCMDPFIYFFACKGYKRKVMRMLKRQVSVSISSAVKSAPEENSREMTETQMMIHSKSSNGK
MPTP block = inhibitors of mitochondrial permeability transition pore; inhibition, % at 10 µM; 360,000 compounds, 1.4% hits; isolated mouse mitochondria, Ca2+ swelling absorbance, 30 min;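 active = inhibition of 50% or more, scaled per plate between neutral and stimulator controls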
SENP1 FRET inh = blocks the human SENP1 SUMO protease catalytic domain | inhibition, % at 10 µM | AID 624204 | 360,000 compounds, 0.21% hits | Q9P0U3 | recombinant SENP1 catalytic domain, CyPet-SUMO1-YPet FRET cleavage;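 active = inhibition at least 30% at 10 µM, raw YFP signal under a set limit, fluorescence ratio 0.5 to 1.5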
Target sequence (Q9P0U3 419-644 limits assumed): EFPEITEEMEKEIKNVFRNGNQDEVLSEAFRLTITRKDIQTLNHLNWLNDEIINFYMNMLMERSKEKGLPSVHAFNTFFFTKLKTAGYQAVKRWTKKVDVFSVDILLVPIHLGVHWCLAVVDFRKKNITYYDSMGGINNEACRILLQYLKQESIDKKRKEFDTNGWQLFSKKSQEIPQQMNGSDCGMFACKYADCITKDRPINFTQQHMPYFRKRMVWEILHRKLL
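System: Recombinant human SENP1 catalytic domain, His6-tagged | Incubation: Enzyme reaction for 50 min at room temperature, dark | Medium: Tris pH 8 with BME, BSA, NP40 and catalase | Also added: 25 nM SUMO1 FRET substrate | Compound: 10 µM single point, 0.5% DMSO | Measured by: FRET fluorescence in CFP and YFP emission channels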
Rh123 counter = Rhodamine 123 counter-screen of mitochondrial pore hits; shares compounds with MPTP block; inhibition, % at 10 µM; 5,000 compounds, 78% hits; isolated mitochondria, membrane potential, Rhodamine 123 fluorescence; AID 624504; in the data active = inhibition above about 22%
MPTP abs DR = MPTP inhibition, dose response swelling confirmation; shares compounds with MPTP block; isolated mitochondria swelling, absorbance; IC50, µM; 780 compounds, 58% hits; AID 651561; in the data active = IC50 below about 20 µM
MPTP cs DR = counter-screen for mitochondrial permeability transition pore inhibitors, dose response; shares compounds with MPTP block; isolated mitochondria counterscreen, fluorescence read-out; IC50, µM; 780 compounds, 49% hits; AID 651564; in the data active = IC50 below about 80 µM
Large screens that a line does not name were inactive (follow-up assays come after a bar, where shown).

Cc1ccc(C(C)C)c(OCCNCc2ccccc2)c1	MPTP block 56.4 | Rh123 counter inactive | MPTP abs DR 4.56 | MPTP cs DR 15.1
COc1ccc(C(Nc2ccccn2)c2oc(CO)cc(=O)c2O)cc1 (stereo not drawn)	MPTP block 95.8 | Rh123 counter inactive
COc1cc(C)c(NC(=S)Nc2cccc(Cl)c2)cc1OC	MPTP block 82.8 | Rh123 counter 82.9
O=C(CCCN1C(=O)/C(=C/c2ccccc2Cl)SC1=S)NNC(=O)c1cccnc1	none
Cc1onc(-c2ccccc2)c1C(=O)NC(=S)NNC(=O)c1ccccc1O	MPTP block 95 | Rh123 counter inactive
Cc1ccc(/C([O-])=C(/C(=S)Nc2ccc(SC(F)F)cc2)[n+]2ccccc2)cc1[N+](=O)[O-]	MPTP block 64.1 | Rh123 counter 80.0
COc1ccc(C2SCCN2C(=S)Nc2cccc(Cl)c2)cc1 (stereo not drawn)	NR3A LBD binder 16, MPTP block 96 | Rh123 counter 94
COCC1CCN(C(=O)c2cc(COc3cccc4cnccc34)on2)CC1	none
O=C(Oc1c(Cl)cc(Cl)c2cccnc12)c1cccc([N+](=O)[O-])c1	none
CC(=O)N1CCN(C(=S)c2ccc([N+](=O)[O-])cc2)CC1	MPTP block 119 | Rh123 counter inactive | MPTP abs DR inactive | MPTP cs DR inactive
COC(=O)c1ccc(NC(=S)NC2CCCCC2)cc1	MPTP block 90 | Rh123 counter 80
CCCN1CCN(C(=O)c2cc(COc3ccc4ncccc4c3)on2)CC1	MPTP block 86.1 | Rh123 counter 55.6
C#CCOc1c(Cl)cc(/C=C2/C(=O)ON=C2C)cc1OC	none
COc1ccc(CCNS(=O)(=O)c2ccc(N3CCCC3=O)cc2)cc1	none
S=C(Nc1ccc(Cl)cc1)NC1CCCCC1	MPTP block 82 | Rh123 counter 93
COc1ccc(C(CNC(=O)CCNS(=O)(=O)c2ccccc2C(F)(F)F)N2CCOCC2)cc1 (stereo not drawn)	none
OC(CNC1CCCc2ccccc21)COc1ccc2ccccc2c1 (stereo not drawn)	none
O=S(=O)(NCCN1CCOCC1)c1ccc(Oc2ccccc2Cl)cc1	MPTP block 75.4 | Rh123 counter 34.8
N#Cc1ccc(NC(=O)Nc2ccc(Cl)cc2)cc1	NR3A LBD binder 34, MPTP block 105 | Rh123 counter 89
COc1cc(CNCc2cc(OC)ccc2OC)cc(OC)c1	none
CC[C@]12c3[nH]c4ccccc4c3CCN1C(=O)C(CC(=O)NCCc1ccccn1)C[C@@H]2C(=O)N1CCN(C(=O)c2ccco2)CC1 (stereo partly drawn)	none
CCCN(CC(=O)Nc1ccccc1Br)CC(=O)Nc1ccc(F)c(F)c1F	none
COc1ccc(CN(C)Cc2c(O)ccc3cc(Br)ccc23)cc1OC	MPTP block 68.5 | Rh123 counter 50.4
Cc1cc2c(=O)[nH]c(N)nc2[nH]1	none (no result: NR3A LBD binder)
Cn1c(SCC#N)nnc1-c1cnccn1	none
Cc1cccc(S(=O)(=O)C(C#N)c2nc3ccccc3nc2N2CC(C)OC(C)C2)c1 (stereo not drawn)	MPTP block 56 | Rh123 counter 71
COc1ccccc1CNc1nc(NCc2cccc(OC)c2OC)c2sccc2n1	MPTP block 51.4 (no result: NR3A LBD binder) | Rh123 counter 94.7
O=C1NC(=S)SC1=Cc1ccccc1Br	MPTP block 94.2 | Rh123 counter 73.5
CN=C1c2c(-c3ccccc3)c3cc(OC)ccc3n2CCN1C	MPTP block 68 | Rh123 counter inactive | MPTP abs DR 10 | MPTP cs DR inactive
CCCNC(=O)c1c(O)c2cccc3c2n(c1=O)CCC3	none
CCN(CC)C(=O)[C@H]1CC(CC(=O)NCc2cccc(C(F)(F)F)c2)C(=O)N2CCc3c([nH]c4ccccc34)[C@]12C (stereo partly drawn)	MPTP block 61 | Rh123 counter inactive | MPTP abs DR inactive | MPTP cs DR 63
COc1ccc(C#Cc2cnc3c(c2)C(=O)N([C@H](C)CO)C[C@H](C)[C@@H](CN(C)C(=O)Nc2cccc(OC)c2)O3)cc1	none (no result: NR3A LBD binder)
O=[N+]([O-])c1ccc(S(=O)(=O)Nc2nc3ccccc3nc2Nc2ccccc2)cc1	MPTP block 106 | Rh123 counter 86
CC(NC(=O)C12CC3CC(CC(O)(C3)C1)C2)c1ccccc1 (stereo not drawn)	none
O=C(Nc1cccc2ccccc12)NC1CCCCC1O (stereo not drawn)	none
CC(=O)c1cccc(NC(=O)C(C)Sc2nnc3ccccn23)c1 (stereo not drawn)	none (no result: NR3A LBD binder)
CN(C)CCNc1ncnc2c1cnn2-c1ccc(Cl)cc1	MPTP block 78 | Rh123 counter inactive | MPTP abs DR 8.4 | MPTP cs DR inactive
O=C(O)c1ccccc1NC(=O)C(c1ccccc1)c1ccccc1	none
O=c1cc(CSc2nnnn2-c2ccccc2)nc(Nc2ccc(F)cc2)[nH]1	MPTP block 56.1 | Rh123 counter 83.9
C/C(=N\Nc1ncc(Br)cn1)c1cccc([N+](=O)[O-])c1	none
N#C/C(=N\Nc1ccc(S(=O)(=O)N2CCCCCC2)cc1)C(N)=S	MPTP block 96 | Rh123 counter 91
COc1ccccc1NC(=O)c1nnn(Cc2ccccc2)c1NC(=O)C(F)(F)F	MPTP block 74 | Rh123 counter 73
Cc1ccc([N+](=O)[O-])cc1NC(=S)NC(=O)C(C)(C)C	none
COc1ccc(NC(=O)Nc2cccc(F)c2)c(OC)c1	none
O=C(CSc1ncc(-c2ccc(F)cc2)n1Cc1ccco1)Nc1ccc2c(c1)OCO2	MPTP block 85 | Rh123 counter 62
CN(C)S(=O)(=O)c1ccc(Nc2nc(C3CC3)nc3c2nnn3Cc2ccccc2Cl)cc1	MPTP block 62 | Rh123 counter 29
CC(C)N1CCC2(CC1)N=C(c1ccc3c(c1)OCO3)CC(c1cc(Cl)ccc1O)N2 (stereo not drawn)	MPTP block 69 | Rh123 counter inactive
COc1cc(Cl)c(C)cc1NC(=O)COc1ccc(C)nc1[N+](=O)[O-]	none
COC(=O)c1cc(NC(=S)NCc2ccc(Cl)cc2)cc(C(=O)OC)c1	NR3A LBD binder 25, MPTP block 98 | Rh123 counter 79
Fc1ccc(NC(=S)N2CCN(c3ccccn3)CC2)cc1Cl	none
O=C(COC(=O)C1CC1)Nc1c(Cl)cccc1C(F)(F)F	none
CCN(CC)C(=O)Nc1cnc2ccccc2c1	none
S=C(Nc1ccc(Br)cc1)NC1CCCCC1	MPTP block 97 | Rh123 counter 99
COc1ccc(N(CC(=O)NCCSC2CCCCC2)S(=O)(=O)c2ccccc2)cc1OC	none
CC1(C)SC(=S)N(NC(=O)Nc2ccccc2)C1N(O)C(=O)Nc1ccccc1 (stereo not drawn)	MPTP block 58 | Rh123 counter 70
COc1cc(/C=C2\SC(=O)N(c3ccc(O)cc3)C2=O)cc(OC)c1OC	none
CCc1nc2ccc(C(=O)NCCC(C)C)cn2c1N(CC)CCOC	none (no result: NR3A LBD binder)
O=C(C[C@@H]1C/C=C/CC[C@@H](Cc2ccc(F)cc2)C(=O)OC[C@H](Cc2ccccc2)NC1=O)N[C@H](CO)Cc1ccccc1	none

Compound activity from PubChem BioAssay.
